Hits are enriched below; roughly 2.5% of the tested compounds scored in any of these assays.
SENP8 block-1 – inhibitors of human SENP8 protease; inhibition, % at 10 µM; purified SENP8, Z-RLRGG-aminoluciferin cleavage, luminescence; actives 1.2% (n = 330,000); in the data active = inhibition above about 50%
SENP6 inh – SENP6 protease inhibition. Q9GZR1. Recombinant SENP6 catalytic domain, aminoluciferin luminescence. inhibition, % at 10 µM. actives 1.8% (n = 330,000). AID 2599;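 active = inhibition above about 50% at the single tested dose, limit read from the data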;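 note: plate controls were DMSO wells with enzyme for no effect and DMSO wells lacking enzyme for full effect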
SENP7 block – blocks the human protease SENP7; recombinant SENP7, Z-RLRGG-aminoluciferin luminescence, 40 min; inhibition, % at 5 µM; actives 1.5% (n = 330,000); Q9BQF6;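 active = inhibition above about 50% at the single test dose, limit read from the data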;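 note: plate controls were DMSO with enzyme for no effect and no enzyme buffer wells for full effect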
Target sequence (Q9BQF6 706-1050 limits assumed): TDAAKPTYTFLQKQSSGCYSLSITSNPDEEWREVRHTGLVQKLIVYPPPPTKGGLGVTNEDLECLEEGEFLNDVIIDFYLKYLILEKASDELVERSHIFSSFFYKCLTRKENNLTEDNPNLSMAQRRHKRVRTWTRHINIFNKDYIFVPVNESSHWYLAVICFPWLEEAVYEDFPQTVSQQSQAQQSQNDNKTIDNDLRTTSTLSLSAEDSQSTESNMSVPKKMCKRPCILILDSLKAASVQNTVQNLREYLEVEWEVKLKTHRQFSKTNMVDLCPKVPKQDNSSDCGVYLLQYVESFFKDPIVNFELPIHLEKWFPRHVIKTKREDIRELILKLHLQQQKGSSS
SENP1 FRET inh – SENP1 (human) catalytic domain inhibition; Q9P0U3; recombinant SENP1 catalytic domain, CyPet-SUMO1-YPet FRET cleavage; inhibition, % at 10 µM; actives 0.21% (n = 360,000);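 active = inhibition at least 30% at 10 µM, raw YFP signal under a set limit, fluorescence ratio 0.5 to 1.5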;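 note: 0% = enzyme with DMSO and 100% = no enzyme wells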
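Test system: recombinant human SENP1 catalytic domain, His6-tagged / Medium: pH 8 Tris buffer with EDTA, NaCl, BME, BSA, NP40, catalase / Also added: SUMO1 FRET substrate flanked by Cypet and Ypet, 25 nM / Times: 50 min reaction at room temperature / Signal: FRET, CFP and YFP emission / Control set: no-enzyme low control and enzyme-plus-DMSO high control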
SENP8 block-2 – inhibitors of human SENP8 protease; recombinant SENP8, Nedd8 substrate fluorescence; inhibition, % at 20 µM; actives 0.64% (n = 360,000); in the data active = inhibition mostly above about 40%, no sharp cut-off; inactive = mostly below about 27%
SENP8 conf – human SENP8 inhibition, confirmed. inhibition, % at 12.5 µM. Recombinant SENP8, Z-RLRGG-aminoluciferin luminescence, 60 min. shares compounds with SENP7 block. AID 488912. actives 40% (n = 6,200);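 active = mean inhibition across replicates above about 50%, limit read from the data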
SENP6 confirm – confirmation of human SENP6 protease inhibitors; recombinant SENP6, Z-RLRGG-aminoluciferin luminescence; inhibition, % at 12.5 µM; AID 488915; actives 58% (n = 6,200); shares compounds with SENP7 block
SENP7 confirm – confirmation of human SENP7 protease inhibitors | recombinant SENP7, Z-RLRGG-aminoluciferin luminescence, 40 min | inhibition, % at 12.5 µM | actives 69% (n = 6,200) | shares compounds with SENP7 block | AID 488917
Casp3 SENP sel – caspase-3 inhibition (SENP selectivity assay); shares compounds with SENP7 block; actives 60% (n = 6,200); AID 488918; inhibition, % at 12.5 µM; purified caspase-3, Z-DEVD-aminoluciferin luminescence, 60 min;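 active = mean inhibition above about 50%, limit read from the data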;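 note: plate controls were enzyme with DMSO for no effect and wells without caspase-3 for full effect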
Target sequence (P42574 28-227 limits assumed): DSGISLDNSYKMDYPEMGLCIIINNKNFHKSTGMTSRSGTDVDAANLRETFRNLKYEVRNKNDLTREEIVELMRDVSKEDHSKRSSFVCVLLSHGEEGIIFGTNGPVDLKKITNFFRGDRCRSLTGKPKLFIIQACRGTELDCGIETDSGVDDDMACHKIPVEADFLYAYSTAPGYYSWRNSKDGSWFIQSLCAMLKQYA
SENP luc ctr – interferes with luciferase luminescence in SENP counter-screen | Pre-incubated SENP8/Z-RLRGG-aminoluciferin, luciferase luminescence interference | actives 39% (n = 6,200) | shares compounds with SENP7 block | inhibition, % at 12.5 µM;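 active = mean inhibition above about 50% when retested at one dose, limit read from the data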;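 note: plate controls were DMSO wells with completed reaction for no effect and substrate without enzyme for full effect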
Numbers without * were called inactive; x = not tested or not shown.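 Rule for the calls, unless noted: active = mean inhibition above about 50% in the one-dose retest (limit read from the data); inactive = the rest.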

SMILES	SENP8 block-1	SENP6 inh	SENP7 block	SENP1 FRET inh	SENP8 block-2	SENP8 conf	SENP6 confirm	SENP7 confirm	Casp3 SENP sel	SENP luc ctr
CCOC(=O)C1CCN(C2=C(NS(=O)(=O)c3ccc(Br)cc3)C(=O)c3ccccc3C2=O)CC1	16	53*	37	0	50*	12	28	-3	7	-1
COc1ccc(NC(=O)Nc2ccccc2C(N)=O)cc1	91*	96*	96*	4	11	-2	95*	102*	98*	89*
O=C(Nc1ccncc1)C1COc2ccccc2O1 (stereo not given)	0	0	-6	-2	21	x	x	x	x	x
COc1cc(/C=N/Nc2nncc3ccccc23)cc(OC)c1OC	59*	70*	78*	0	21	77*	75*	94*	82*	71*
N/C(=N\OC(=O)c1cccs1)c1ccccc1	91*	-8	99*	0	3	93*	95*	101*	97*	93*
Cc1ccc2nc(-c3ccccn3)oc2c1	63*	83*	81*	2	-417	9	71*	95*	89*	44
Clc1ccc(/C=C/c2nc3ccccc3[nH]2)c(Cl)c1	97*	100*	99*	-4	-273	99*	100*	104*	98*	34
O=C(COc1cccnc1[N+](=O)[O-])Nc1cccc(S(=O)(=O)N2CCCCC2)c1	-6	-14	1	1	11	x	x	x	x	x
O=C(O)COc1ccc(-c2nnn(CC(=O)O)n2)cc1	-2	-1	2	0	6	x	x	x	x	x
COc1cc2nc(Nc3ccc(F)cc3)nc(N)c2cc1OC	51*	63*	67*	0	-321	66*	63*	90*	61*	70*
COc1cccc(-c2cc(C(=O)Nc3cccc(O)c3)no2)c1	94*	99*	97*	0	9	88*	90*	102*	92*	90*
COc1cccc(Nc2n[nH]c(=S)s2)c1	0	7	4	1	18	x	x	x	x	x
C/C(=N/NC(=O)CCc1ccccc1)c1ccc2c(c1)OCO2	-12	-4	-7	2	5	x	x	x	x	x
CC(C)=C(NC(=O)c1ccccc1)C(=O)Nc1ccc(C(=O)O)cc1	-5	0	-3	3	24	x	x	x	x	x
Cc1ccc(C(=O)c2cc3ccccc3o2)cc1C	69*	82*	76*	2	27	5	72*	53*	29	26
O=C(Nc1ccccc1)O/N=C/c1ccccc1Cl	26	39	56*	-1	14	60*	53*	77*	35	53*
COc1cc(/C=N/N=C(N)N)ccc1OCc1ccc(Cl)cc1	-27	-38	-12	0	26	x	x	x	x	x
O=C(c1cccc(S(=O)(=O)Nc2ccc(F)cc2)c1)N1CCC1	-4	-9	2	0	4	x	x	x	x	x
O=C(NC(=S)Nc1ccccc1[N+](=O)[O-])c1ccccc1	-7	-21	-15	0	18	x	x	x	x	x
COc1ccccc1/C=C/C=N/Nc1cccc(C(=O)O)c1	95*	98*	87*	-23	-167	99*	100*	102*	80*	98*
O=C(Oc1ccc(Cl)c2cccnc12)c1cccc([N+](=O)[O-])c1	4	-3	2	3	21	x	x	x	x	x
CC1(C)c2ssc(=S)c2-c2ccccc2N1C(=O)CSC1=NCCS1	0	10	1	2	12	x	x	x	x	x
COC(=O)[C@@H]1C[C@@]2(O)[C@H](O)[C@H](O)[C@H](O)C[C@H]2N1Cc1ccc(-c2ccccc2)cc1	-9	-11	-5	-1	-1	x	x	x	x	x
COc1ccc2nc(-c3ccc(F)cc3)sc2c1	74*	97*	97*	-2	-476	95*	97*	101*	95*	78*
COc1ccc(/C(O)=C2/C(=O)C(=O)N(CCCN(C)C)C2c2cccc(Cl)c2)cc1OC (stereo not given)	-6	9	-3	1	-15	x	x	x	x	x
SMILES	SENP8 block-1	SENP6 inh	SENP7 block	SENP1 FRET inh	SENP8 block-2	SENP8 conf	SENP6 confirm	SENP7 confirm	Casp3 SENP sel	SENP luc ctr
COc1ccccc1C1(O)CC2CCC(C1)N2S(=O)(=O)c1ccc(C(C)=O)cc1 (stereo not given)	-7	-12	59*	1	19	4	3	10	6	0
COc1ccc(N(CC(=O)N2CCC(C(N)=O)CC2)S(=O)(=O)c2ccccc2)cc1	2	-6	-2	-1	6	x	x	x	x	x
Nc1cccnc1Sc1ccc(Cl)cc1	42	55*	36	-1	-44	-5	-7	-10	-5	-4
COc1ccc2c(c1)Cc1sc(NC(=O)c3ccco3)nc1-2	88*	92*	95*	-4	-14	27	46	87*	64*	78*
Cc1ccnc(N2C(=O)c3ccccc3C2O)c1 (stereo not given)	81*	85*	90*	-3	-1	82*	82*	98*	96*	88*
CSc1ccccc1NC(=O)Nc1ccc(F)c(Cl)c1	68*	77*	87*	2	13	1	76*	96*	68*	72*
Cc1ccc(C(NC(N)=O)c2ccccc2)cc1 (stereo not given)	9	3	54*	0	12	4	1	-2	-2	-2
Oc1c(Br)cc(Br)cc1CNc1cccc2cccnc12	91*	85*	88*	-23	-70	4	21	22	4	-3
COc1ccccc1NC(=O)CCSc1ccc(C)cc1	21	51*	34	1	23	24	22	63*	43	35
COc1cc(/C=C2\SC(=S)N(NC(=O)c3ccc(O)cc3)C2=O)ccc1O	-1	5	3	13	25	x	x	x	x	x
O=C(Nc1ccc(Br)cn1)c1cccc(C(=O)Nc2ccc(Br)cn2)c1	-7	5	-12	3	10	x	x	x	x	x
Oc1c(/C=N/Nc2cccc3cccnc23)ccc2ccccc12	37	52*	15	-26	-98	20	13	12	10	5
O=C(COC(=O)/C=C/c1ccccc1)NCc1ccco1	x	x	x	2	22	x	x	x	x	x

Screening data (PubChem BioAssay)
